Laboratory results taken from ChEMBL document CHEMBL1125881, “Synthesis and hypocholesterolemic activity of 6,7-dihydro-4H-pyrazolo[1,5-a]pyrrolo[3,4-d]pyrimidine-5,8-diones, novel inhibitors of acylCoA:cholesterol O-acyltransferase” (J Med Chem, 1991).
Values joined by “and” are separate entries in the source; they are usually repeats but may differ in a detail not shown here. Identical values can stand only once.

What was measured:
[1] = target: T1, Sterol O-acyltransferase 1 (Rattus norvegicus) (UniProt O70536); test: Inhibition of Fu5AH Acyl coenzyme A:cholesterol acyltransferase at the concentration of 10 ug/mL
T1 sequence (whole entry): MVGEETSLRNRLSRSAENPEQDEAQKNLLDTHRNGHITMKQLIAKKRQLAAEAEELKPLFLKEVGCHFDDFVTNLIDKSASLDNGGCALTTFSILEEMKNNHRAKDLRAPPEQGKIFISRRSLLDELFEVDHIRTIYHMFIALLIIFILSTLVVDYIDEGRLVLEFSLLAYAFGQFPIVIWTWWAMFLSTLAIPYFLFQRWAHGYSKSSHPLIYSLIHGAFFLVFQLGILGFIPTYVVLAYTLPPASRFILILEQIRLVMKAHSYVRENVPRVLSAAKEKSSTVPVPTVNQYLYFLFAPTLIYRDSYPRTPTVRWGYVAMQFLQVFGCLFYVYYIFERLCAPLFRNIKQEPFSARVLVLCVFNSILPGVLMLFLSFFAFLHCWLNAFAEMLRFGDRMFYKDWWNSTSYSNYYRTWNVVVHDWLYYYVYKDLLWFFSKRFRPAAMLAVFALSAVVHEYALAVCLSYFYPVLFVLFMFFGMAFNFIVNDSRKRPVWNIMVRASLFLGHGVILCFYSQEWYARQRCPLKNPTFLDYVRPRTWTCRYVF

[2] = target: T2, Sterol O-acyltransferase 1 (Rattus norvegicus, UniProt O70536); test: In vitro inhibition of Fu5AH acyl coenzyme A:cholesterol acyltransferase.
T2 sequence (O70536 whole entry): T1 sequence (whole entry)

Rattus norvegicus [3] = species on record: Rattus norvegicus; test: (§1) Percent control of serum cholesterol in cholesterol; format: functional; parameters: concentration or dose not given beside the values
Outline: (§2)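 Male Sprague-Dawley rats (100–110 g), groups of 10, fed synthetic diet with 1% cholesterol; compound mixed into diet to give the stated daily dose (mg/kg) for 7 days. Serum from jugular bleed under anesthesia; VLDL+LDL separated from HDL by PEG-8000 precipitation in glycine buffer pH 9; values expressed as % of cholesterol-fed control; one-way design, LSD comparison.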

Rattus norvegicus [4] = species on record: Rattus norvegicus; test: as §1; format: functional; parameters: concentration or dose not given beside the values; outline: as §2; remark: listed apart in the source
Rattus norvegicus [5] = species on record: Rattus norvegicus; test: as §1; format: functional; parameters: concentration or dose not given beside the values; outline: as §2; remark: listed apart in the source
Rattus norvegicus [6] = species on record: Rattus norvegicus; test: (§3) The compound was tested for % control of serum cholesterol in cholesterol; format: functional; outline: as §2
Rattus norvegicus [7] = species on record: Rattus norvegicus; test: as §3; format: functional; outline: as §2; remark: listed apart in the source
Rattus norvegicus [8] = species on record: Rattus norvegicus; test: as §3; format: functional; outline: as §2; remark: listed apart in the source
Rattus norvegicus [9] = species on record: Rattus norvegicus; test: as §3; format: functional; outline: as §2; remark: listed apart in the source
Rattus norvegicus [10] = species on record: Rattus norvegicus; test: as §3; format: functional; outline: as §2; remark: listed apart in the source
Rattus norvegicus [11] = species on record: Rattus norvegicus; test: as §3; format: functional; outline: as §2; remark: listed apart in the source

Row | Structure (SMILES) | inhibition [1] | IC50 [2] | Control (Rattus norvegicus [3]) | Control (Rattus norvegicus [4]) | Control (Rattus norvegicus [5]) | further results
1 | O=C(Cn1c2c(c(=O)n3nc(-c4ccccc4)cc13)CN(Cc1ccccc1)C2=O)c1ccccc1 | 70% | 5.48 µM | 100% | 100% | 101% | –
2 | CCOc1ccc(-c2cc3n(Cc4ccccc4)c4c(c(=O)n3n2)CN(C2CCCCC2)C4=O)cc1 | 75% | – | 93% | 110% | 122% | –
3 | O=C1c2c(c(=O)n3nccc3n2Cc2ccccc2)CN1C1CCCCC1 | 25% | – | – | – | – | –
4 | O=C1c2c(c(=O)n3nc(-c4ccccc4)cc3n2Cc2ccccc2)CN1C[C@H]1CC[C@H](O)CC1 | 23% | – | 90% | 108% | 128% | –
5 | O=C1c2c(c(=O)n3nc(C4CCCCC4)cc3n2Cc2ccccc2)CN1C1CCCCC1 | 12% | – | 111% | 109% | 106% | –
6 | CCCCCCCC/C=C\CCCCCCCCN1Cc2c(n(CC(=O)c3ccccc3)c3cc(-c4ccccc4)nn3c2=O)C1=O | 1% | – | 86% | 76% | 69% | –
7 | CCCCCCCCCCCCCCCCOc1ccc(C(=O)Cn2c3c(c(=O)n4nc(-c5ccccc5)cc24)CN(C2CCCCC2)C3=O)cc1 | 2% | – | – | – | – | –
8 | CC(c1ccccc1)N1Cc2c(n(CC(=O)c3ccccc3)c3cc(-c4ccccc4)nn3c2=O)C1=O (stereo unspecified) | 30% | – | 92% | 91% | 90% | –
9 | O=C1c2c(c(=O)n3nc(-c4ccccc4)cc3n2Cc2ccccc2)CN1Cc1ccccc1 | 90% | 10.5 µM | 92% | 105% | 113% | –
10 | O=C1c2c(c(=O)n3nc(-c4ccccc4)cc3n2CC2CCCCC2)CN1C1CCCCC1 | 97% | 8.77 µM | 80% | 111% | 144% | –
11 | COc1ccc(CN2Cc3c(n(CC(=O)c4ccccc4)c4cc(-c5ccccc5)nn4c3=O)C2=O)cc1 | 10% | – | – | – | – | –
12 | CC(C)(C)CC(C)(C)N1Cc2c(n(CC(=O)c3ccccc3)c3cc(-c4ccccc4)nn3c2=O)C1=O | 80% | 8.86 µM | 122% | 107% | 96% | –
13 | O=C1c2c(c(=O)n3nc(-c4ccccc4)cc3n2Cc2ccccc2)CN1c1ccccc1 | 18% | – | – | – | – | –
14 | CC(C)CC(C)N1Cc2c(n(CC(=O)c3ccccc3)c3cc(-c4ccccc4)nn3c2=O)C1=O (stereo unspecified) | 85% | 6.4 µM | 89% | 72% | 57% | –
15 | CCCCCCN1Cc2c(n(CC(=O)c3ccccc3)c3cc(-c4ccccc4)nn3c2=O)C1=O | 75% | – | 98% | 89% | 86% | –
16 | CCCCCCCCCCCCN1Cc2c(n(CC(=O)c3ccccc3)c3cc(-c4ccccc4)nn3c2=O)C1=O | 39% | – | 92% | 91% | 85% | –
17 | C=CCOc1ccc(-c2cc3n(Cc4ccccc4)c4c(c(=O)n3n2)CN(C2CCCCC2)C4=O)cc1 | 65% | 11.5 µM | 95% | 94% | 98% | –
18 | CN1Cc2c(n(Cc3ccccc3)c3cc(-c4ccccc4)nn3c2=O)C1=O | 8% | – | – | – | – | –

Further lines, with some results ahead:

Row | inhibition [1] | IC50 [2] | Structure (SMILES) | Control (Rattus norvegicus [3]) | Control (Rattus norvegicus [4]) | Control (Rattus norvegicus [5]) | further results
19 | 1% | – | COC(=O)c1ccc(C(=O)Cn2c3c(c(=O)n4nc(-c5ccccc5)cc24)CN(C2CCCCC2)C3=O)cc1 | 99% | 107% | 116% | –
20 | 19% | – | O=C(Cn1c2c(c(=O)n3nc(-c4ccccc4)cc13)CN(C1CCCCC1)C2=O)c1ccc2ccccc2c1 | – | – | – | –
21 | 25% | – | COC(=O)Cn1c2c(c(=O)n3nc(-c4ccccc4)cc13)CN(C1CCCCC1)C2=O | 112% | 109% | 109% | –
22 | 83% | 4.39 µM | O=C(Cn1c2c(c(=O)n3nc(-c4ccccc4)cc13)CN(C1CC3CCC1C3)C2=O)c1ccccc1 (stereo unspecified) | 90% | 75% | 63% | –
23 | 21% | – | O=C1c2c(c(=O)n3ncc(-c4ccccc4)c3n2Cc2ccccc2)CN1C1CCCCC1 | – | – | – | –
24 | 28% | – | CCOC(=O)CCCn1c2c(c(=O)n3nc(-c4ccccc4)cc13)CN(C1CCCCC1)C2=O | – | – | – | –
25 | 88% | 5.16 µM | O=C(Cn1c2c(c(=O)n3nc(-c4ccccc4)cc13)CN(C1CCCCC1)C2=O)c1ccc(F)cc1 | 101% | 98% | 95% | –
26 | 31% | – | O=C1c2c(c(=O)n3nc(-c4ccccc4)cc3n2CS(=O)(=O)c2ccccc2)CN1C1CCCCC1 | – | – | – | –
27 | 39% | – | O=C(Cn1c2c(c(=O)n3nc(-c4ccccc4)cc13)CN(C1CCCCCCCCCCC1)C2=O)c1ccccc1 | 92% | 83% | 76% | –
28 | 55% | 22.9 µM | O=C1c2c(c(=O)n3nc(-c4ccccc4)cc3n2CSc2ccccc2)CN1C1CCCCC1 | – | – | – | –
29 | 66% | – | O=C1c2c(c(=O)n3nc(-c4ccccc4)cc3n2CC(O)c2ccccc2)CN1C1CCCCC1 (stereo unspecified) | – | – | – | –
30 | 92% | 3.64 µM | O=C(Cn1c2c(c(=O)n3nc(-c4ccccc4)cc13)CN(C1CCCCC1)C2=O)c1ccccc1 | 128% | 97% and 88% | 65% | Control (Rattus norvegicus [6]): 133%; Control (Rattus norvegicus [7]): 97%; Control (Rattus norvegicus [8]): 75%; Control (Rattus norvegicus [9]): 120%; Control (Rattus norvegicus [10]): 84%
31 | 75% | 15.5 µM | O=C1c2c(c(=O)n3nc(-c4ccccc4)cc3n2C/C=C/c2ccccc2)CN1C1CCCCC1 | – | – | – | –
32 | 78% | 13.7 µM | O=C(CCCn1c2c(c(=O)n3nc(-c4ccccc4)cc13)CN(C1CCCCC1)C2=O)c1ccccc1 | – | – | – | –
33 | 68% | – | O=C(Cn1c2c(c(=O)n3nc(-c4ccccc4)cc13)CN(C1CCCCCCC1)C2=O)c1ccccc1 | 100% | 83% | 67% | –
34 | 79% | 6.67 µM | CC1CCCC(N2Cc3c(n(CC(=O)c4ccccc4)c4cc(-c5ccccc5)nn4c3=O)C2=O)C1C (stereo unspecified) | 122% | 89% | 59% | Control (Rattus norvegicus [6]): 109%; Control (Rattus norvegicus [7]): 83%; Control (Rattus norvegicus [8]): 62%; Control (Rattus norvegicus [9]): 105%; Control (Rattus norvegicus [11]): 86%; Control (Rattus norvegicus [10]): 70%
35 | 88% | 7.98 µM | O=C1c2c(c(=O)n3nc(-c4ccccc4)cc3n2Cc2ccccc2)CN1C1CCCCC1 | 97% | 104% | 110% | –
36 | 13% | – | Cn1c2c(c(=O)n3nc(-c4ccccc4)cc13)CN(C1CCCCC1)C2=O | – | – | – | –
37 | 48% | – | CCCCCCn1c2c(c(=O)n3nc(-c4ccccc4)cc13)CN(C1CCCCC1)C2=O | – | – | – | –
38 | 33% | – | O=C1c2c(c(=O)n3nc(-c4ccc(O)cc4)cc3n2Cc2ccccc2)CN1C1CCCCC1 | – | – | – | –
39 | 52% | – | COc1ccc(C(=O)Cn2c3c(c(=O)n4nc(-c5ccccc5)cc24)CN(C2CCCCC2)C3=O)cc1 | – | – | – | –
40 | 55% | – | CC(C(=O)c1ccccc1)n1c2c(c(=O)n3nc(-c4ccccc4)cc13)CN(C1CCCCC1)C2=O (stereo unspecified) | – | – | – | –
41 | 87% | 2.74 µM | O=C(Cn1c2c(c(=O)n3nc(-c4ccccc4)cc13)CN(C1CCCCC1)C2=O)c1cccc([N+](=O)[O-])c1 | 83% | 106% | 126% | –
